From ChEMBL document CHEMBL1143620, “Discovery of diphenyloxazole and Ndelta-Z-ornithine derivatives as highly potent and selective human prostaglandin EP(4) receptor antagonists” (J Med Chem, 2005)

Assays:
[1] = Maximal plasma concentration in dogs after 0.32 mg/kg oral dose, n=3; type: ADME, organism-based, Canis lupus familiaris; design: dose 0.32 mg/kg, route oral; details: dog
Method in brief: (§1)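 Single oral doses, n = 3 animals per dose. Peak plasma level reported in ng/mL, with oral bioavailability given as F (%). Values are mean ± SE.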

[2] = Half life in dog after iv administration (n=2-3); type: ADME, organism-based, Canis lupus familiaris; details: in vivo
[3] = Clearance in dog after iv administration (n=2-3); type: ADME, organism-based, Canis lupus familiaris; details: in vivo
[4] = Clearance in rat after iv administration (n=2-3); type: ADME, organism-based; details: in vivo
[5] = molecular target: Prostaglandin E2 receptor EP4 subtype (Homo sapiens, UniProt P35408); experiment: Inhibition of [3H]PGE-2 binding to human prostanoid EP4 receptor
Prostaglandin E2 receptor EP4 subtype (Homo sapiens, UniProt P35408), sequence (P35408 whole entry): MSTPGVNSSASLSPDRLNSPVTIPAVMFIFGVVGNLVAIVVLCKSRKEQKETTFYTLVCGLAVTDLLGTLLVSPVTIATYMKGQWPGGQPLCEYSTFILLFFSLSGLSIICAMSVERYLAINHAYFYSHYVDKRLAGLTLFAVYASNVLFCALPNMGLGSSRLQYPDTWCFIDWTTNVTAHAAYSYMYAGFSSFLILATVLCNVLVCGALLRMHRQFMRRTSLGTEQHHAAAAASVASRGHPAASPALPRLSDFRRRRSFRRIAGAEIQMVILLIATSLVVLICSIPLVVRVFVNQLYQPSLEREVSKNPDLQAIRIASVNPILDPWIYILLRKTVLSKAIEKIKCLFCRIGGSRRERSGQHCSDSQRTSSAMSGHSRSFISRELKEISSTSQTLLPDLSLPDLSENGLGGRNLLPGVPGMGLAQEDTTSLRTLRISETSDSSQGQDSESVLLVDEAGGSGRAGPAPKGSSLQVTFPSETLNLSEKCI

[6] = Bioavailability in dog at 0.32 mg/kg after po administration (n=3); type: ADME, organism-based, Canis lupus familiaris; details: in vivo; method in brief: as §1
[7] = molecular target: T1, Prostaglandin E2 receptor EP3 subtype (Homo sapiens, UniProt P43115); experiment: Inhibition of [3H]PGE-2 binding to human prostanoid EP3 receptor
T1 sequence (P43115 whole entry): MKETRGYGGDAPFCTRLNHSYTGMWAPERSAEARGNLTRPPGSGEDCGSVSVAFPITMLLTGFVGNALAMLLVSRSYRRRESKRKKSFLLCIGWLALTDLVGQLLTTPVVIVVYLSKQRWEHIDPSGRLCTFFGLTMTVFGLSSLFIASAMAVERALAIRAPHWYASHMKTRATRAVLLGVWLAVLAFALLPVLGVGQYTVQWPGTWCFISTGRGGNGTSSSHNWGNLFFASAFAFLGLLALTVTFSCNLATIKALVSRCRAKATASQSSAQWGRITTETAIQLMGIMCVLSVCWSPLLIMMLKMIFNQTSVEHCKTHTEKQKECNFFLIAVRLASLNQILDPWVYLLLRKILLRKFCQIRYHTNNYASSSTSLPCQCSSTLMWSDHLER

[8] = Half life in rat after iv administration (n=2-3); type: ADME, organism-based; details: in vivo
[9] = Bioavailability in rat at 0.32 mg/kg after po administration (n=3); type: ADME, organism-based; details: in vivo
Prostacyclin receptor = Prostacyclin receptor (Homo sapiens, UniProt P43119); experiment: Inhibition of [3H]iloprost binding to human prostanoid IP receptor
Prostacyclin receptor, sequence (P43119 whole entry): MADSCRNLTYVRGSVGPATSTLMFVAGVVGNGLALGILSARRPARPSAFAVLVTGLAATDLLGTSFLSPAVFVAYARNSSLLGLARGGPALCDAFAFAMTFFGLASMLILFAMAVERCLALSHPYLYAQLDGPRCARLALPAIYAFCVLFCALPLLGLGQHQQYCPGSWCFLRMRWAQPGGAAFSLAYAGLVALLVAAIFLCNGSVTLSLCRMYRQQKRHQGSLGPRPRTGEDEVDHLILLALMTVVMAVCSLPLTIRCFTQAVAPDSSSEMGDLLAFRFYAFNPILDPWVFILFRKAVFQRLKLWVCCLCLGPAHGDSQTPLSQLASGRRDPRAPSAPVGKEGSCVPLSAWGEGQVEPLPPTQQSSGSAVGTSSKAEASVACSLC

[10] = molecular target: Prostaglandin E2 receptor EP4 subtype (Rattus norvegicus, UniProt P43114); experiment: Inhibition of rat prostanoid EP4 receptor
Prostaglandin E2 receptor EP4 subtype (Rattus norvegicus, UniProt P43114), sequence (P43114 whole entry): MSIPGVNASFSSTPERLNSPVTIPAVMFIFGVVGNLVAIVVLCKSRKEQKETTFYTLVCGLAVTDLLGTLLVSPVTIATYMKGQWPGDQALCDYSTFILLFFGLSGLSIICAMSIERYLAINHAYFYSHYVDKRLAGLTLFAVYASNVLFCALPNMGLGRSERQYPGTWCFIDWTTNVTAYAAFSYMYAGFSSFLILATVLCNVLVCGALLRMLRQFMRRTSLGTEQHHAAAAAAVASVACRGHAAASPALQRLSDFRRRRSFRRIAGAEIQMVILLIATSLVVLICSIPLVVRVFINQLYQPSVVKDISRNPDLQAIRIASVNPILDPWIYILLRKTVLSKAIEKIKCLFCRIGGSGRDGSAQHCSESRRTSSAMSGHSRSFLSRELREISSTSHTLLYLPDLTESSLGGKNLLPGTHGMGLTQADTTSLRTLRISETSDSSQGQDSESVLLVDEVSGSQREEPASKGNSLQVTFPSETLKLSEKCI

[11] = Maximal plasma concentration in rats after 10 mg/kg oral dose n=3; type: ADME, organism-based; design: dose 10 mg/kg, route oral; details: rat
[12] = molecular target: Prostaglandin F2-alpha receptor (Homo sapiens, UniProt P43088); experiment: Inhibition of [3H]PGF-2 binding to human prostanoid FP receptor
Prostaglandin F2-alpha receptor, sequence (P43088 whole entry): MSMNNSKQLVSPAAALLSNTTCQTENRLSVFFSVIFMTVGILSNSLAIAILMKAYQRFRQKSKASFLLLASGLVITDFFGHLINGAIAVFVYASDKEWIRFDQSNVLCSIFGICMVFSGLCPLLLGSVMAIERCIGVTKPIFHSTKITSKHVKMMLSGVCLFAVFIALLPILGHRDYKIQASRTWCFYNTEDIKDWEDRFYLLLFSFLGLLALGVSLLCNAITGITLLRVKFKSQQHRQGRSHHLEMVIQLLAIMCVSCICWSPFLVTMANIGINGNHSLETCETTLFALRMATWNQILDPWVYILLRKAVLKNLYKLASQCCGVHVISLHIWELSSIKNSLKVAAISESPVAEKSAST

[13] = Bioavailability in rat (dose 10 mg/kg p.o.); type: ADME, organism-based; details: in vivo, po
[14] = Bioavailability in dog at 3.2 mg/kg after po administration (n=3); type: ADME, organism-based, Canis lupus familiaris; details: in vivo; method in brief: as §1
[15] = molecular target: Prostaglandin E2 receptor EP2 subtype (Homo sapiens, UniProt P43116); experiment: Inhibition of [3H]PGE-2 binding to human prostanoid EP2 receptor
Prostaglandin E2 receptor EP2 subtype, sequence (P43116 whole entry): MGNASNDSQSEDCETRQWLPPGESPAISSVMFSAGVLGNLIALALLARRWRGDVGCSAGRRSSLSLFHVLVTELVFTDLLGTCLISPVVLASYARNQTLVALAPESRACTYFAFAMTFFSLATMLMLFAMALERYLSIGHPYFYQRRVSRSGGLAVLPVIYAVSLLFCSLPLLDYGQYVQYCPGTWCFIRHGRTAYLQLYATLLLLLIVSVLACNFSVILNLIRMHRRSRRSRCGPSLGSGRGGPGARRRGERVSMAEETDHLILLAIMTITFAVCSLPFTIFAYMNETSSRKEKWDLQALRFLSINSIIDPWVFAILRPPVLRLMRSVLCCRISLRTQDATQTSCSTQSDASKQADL

Thromboxane A2 receptor = molecular target: T2, Thromboxane A2 receptor (Homo sapiens, UniProt P21731); experiment: Inhibition of [3H]SQ-29,548 binding to human prostanoid TP receptor
T2 sequence (P21731 whole entry): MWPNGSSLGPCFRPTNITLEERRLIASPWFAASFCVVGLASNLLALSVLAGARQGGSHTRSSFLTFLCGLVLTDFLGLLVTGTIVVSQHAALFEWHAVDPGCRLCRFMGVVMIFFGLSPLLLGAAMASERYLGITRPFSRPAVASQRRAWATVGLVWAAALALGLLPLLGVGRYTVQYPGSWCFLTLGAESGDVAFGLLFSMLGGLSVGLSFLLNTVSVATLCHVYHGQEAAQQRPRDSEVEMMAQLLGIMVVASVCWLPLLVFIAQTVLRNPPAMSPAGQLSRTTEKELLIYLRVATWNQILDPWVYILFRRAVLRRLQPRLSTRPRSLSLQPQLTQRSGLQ

[16] = Maximal plasma concentration in dogs after 3.2 mg/kg oral dose, n=3; type: ADME, organism-based, Canis lupus familiaris; design: dose 3.2 mg/kg, route oral; details: dog; method in brief: as §1
[17] = molecular target: T3, Prostaglandin D2 receptor (Homo sapiens, UniProt Q13258); experiment: Inhibition of [3H]PGD-2 binding to human prostanoid DP receptor
T3 sequence (Q13258 whole entry): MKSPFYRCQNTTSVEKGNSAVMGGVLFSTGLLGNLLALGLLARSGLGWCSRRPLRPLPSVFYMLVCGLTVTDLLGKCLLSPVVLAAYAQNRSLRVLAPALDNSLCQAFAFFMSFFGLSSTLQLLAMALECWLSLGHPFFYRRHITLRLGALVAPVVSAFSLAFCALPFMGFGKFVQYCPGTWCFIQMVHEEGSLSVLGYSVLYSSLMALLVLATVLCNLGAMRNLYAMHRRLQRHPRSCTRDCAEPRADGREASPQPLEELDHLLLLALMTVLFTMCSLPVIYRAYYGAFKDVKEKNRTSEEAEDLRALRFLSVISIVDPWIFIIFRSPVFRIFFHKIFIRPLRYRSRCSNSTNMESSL

[18] = molecular target: T4, Prostaglandin E2 receptor EP1 subtype (Homo sapiens, UniProt P34995); experiment: Inhibition of [3H]-PGE-2 binding to human prostanoid EP1 receptor
T4 sequence (P34995 whole entry): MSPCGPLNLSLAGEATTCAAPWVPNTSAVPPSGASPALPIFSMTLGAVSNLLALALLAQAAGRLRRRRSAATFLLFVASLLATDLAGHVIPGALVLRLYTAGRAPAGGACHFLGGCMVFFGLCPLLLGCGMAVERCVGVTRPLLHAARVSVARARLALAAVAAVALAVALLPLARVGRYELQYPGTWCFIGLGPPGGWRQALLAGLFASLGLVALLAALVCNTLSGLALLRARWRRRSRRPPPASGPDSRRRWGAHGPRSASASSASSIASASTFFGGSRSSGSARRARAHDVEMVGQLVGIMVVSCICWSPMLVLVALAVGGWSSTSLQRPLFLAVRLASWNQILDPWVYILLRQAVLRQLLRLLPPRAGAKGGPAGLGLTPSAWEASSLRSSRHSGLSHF

[19] = Bioavailability in dog at 0.10 mg/kg after po administration (n=3); type: ADME, organism-based, Canis lupus familiaris; details: in vivo, 0.1 mg/kg; method in brief: as §1
[20] = Maximal plasma concentration in dogs after 0.1 mg/kg oral dose, n=3; type: ADME, organism-based, Canis lupus familiaris; design: dose 0.1 mg/kg, route oral; details: dog; method in brief: as §1

| Compound | half-life [2] [h] | clearance [3] [mL/min/kg] | Ki [5] [µM] | Ki [7] [µM] | half-life [8] [h] | Ki (Prostacyclin receptor) [µM] | Ki [12] [µM] | Ki [15] [µM] | Ki (Thromboxane A2 receptor) [µM] | Ki [17] [µM] | Ki [18] [µM] | other results |
| --- | --- | --- | --- | --- | --- | --- | --- | --- | --- | --- | --- | --- |
| O=C([O-])COc1cccc(C[C@@H]2CCCC=C2c2nc(-c3ccccc3)c(-c3ccccc3)o2)c1.[Na+] | 3 | 1.59 | 1.02 | > 1 | 6.6 | – | – | – | – | – | – | Cmax [1]: 592 ng/mL; Cl [4]: 17.7 mL/min/kg; bioavailability [6]: 72%; bioavailability [9]: 50% |
| O=C(O)Cc1cccc(C[C@@H]2CCCC=C2c2nc(-c3ccccc3)c(-c3ccccc3)o2)c1 | – | – | 0.05 | – | – | 0.17 | – | – | – | – | – | – |
| O=C(O)CCCCCNC(=O)[C@H](CCCCNC(=O)OCc1ccccc1)NC(=O)c1cc2ccccc2o1 | – | – | 0.0084 | – | – | – | – | – | – | – | – | – |
| O=C(NS(=O)(=O)Cc1ccccc1)c1cccc(C[C@@H]2CCCC=C2c2nc(-c3ccccc3)c(-c3ccccc3)o2)c1 | 5.5 | 0.52 | 0.0003 | > 3 | 4.4 | > 3 | > 3 | > 3 | > 3 | > 3 | > 3 | Ki [10]: 0.00074 µM; Cmax [11]: 2100 ng/mL; clearance [4]: 10.2 mL/min/kg; bioavailability [13]: 51%; bioavailability [14]: 97%; Cmax [16]: 8200 ng/mL |
| O=C(NCCC[C@H](NC(=O)c1cc2ccccc2[nH]1)C(=O)N[C@@H](Cc1ccccc1)C(=O)O)OCc1ccccc1 | – | – | 0.043 | > 1 | – | > 1 | > 1 | > 1 | > 1 | > 1 | > 1 | – |
| CN(Cc1ccccc1)C(=O)[C@H](Cc1ccccc1)NC(=O)[C@H](CCCNC(=O)OCc1ccccc1)NC(=O)c1cc2ccccc2[nH]1 | – | – | 0.08 | – | – | – | – | – | – | – | – | – |
| O=C(O)c1cccc(C[C@@H]2CCCC=C2c2nc(-c3ccccc3)c(-c3ccccc3)o2)c1 | 5.5 | 0.52 | 0.0055 | > 3 | 4 | 0.61 | > 3 | > 3 | > 3 | > 3 | 2.5 | Cmax [11]: 9100 ng/mL; clearance [4]: 11.2 mL/min/kg; bioavailability [13]: 99%; bioavailability [19]: 25%; Cmax [20]: 57.3 ng/mL |
| O=C(O)CCCCCNC(=O)[C@H](CCCNC(=O)OCc1ccccc1)NC(=O)c1cc2ccccc2o1 | – | – | 0.00091 | > 10 | – | > 10 | > 10 | > 10 | > 10 | > 10 | > 10 | Ki [10]: 0.0051 µM |
| O=C(O)CCCCCNC(=O)[C@@H](CCCCNC(=O)OCc1ccccc1)NC(=O)c1cc2ccccc2o1 | – | – | 0.24 | – | – | – | – | – | – | – | – | – |
| O=C(NOCc1ccccc1)c1cccc(C[C@@H]2CCCC=C2c2nc(-c3ccccc3)c(-c3ccccc3)o2)c1 | – | – | 0.00068 | > 3 | – | > 3 | > 1 | > 3 | > 1 | > 1 | > 3 | – |
